An excerpt weighted towards active compounds, which were near 1.8% of everything screened.
NPY2 pot ag: NPY-Y2 potentiators or agonists, primary screen, cell-based. Neuropeptide Y receptor type 2 (Homo sapiens), P49146. cells expressing NPY-Y2, potentiator/agonist read-out. activation, % at 3.6 µM. 220,000 compounds, 0.45% hits. AID 1359, 2008; in the data active = activation above about 27%;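 also: cells stimulated with NPY near EC25 plus isoproterenol at EC100; 0% = vehicle plus submaximal agonist and 100% = vehicle plus saturating agonist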
Target sequence (P49146 whole entry, looked up): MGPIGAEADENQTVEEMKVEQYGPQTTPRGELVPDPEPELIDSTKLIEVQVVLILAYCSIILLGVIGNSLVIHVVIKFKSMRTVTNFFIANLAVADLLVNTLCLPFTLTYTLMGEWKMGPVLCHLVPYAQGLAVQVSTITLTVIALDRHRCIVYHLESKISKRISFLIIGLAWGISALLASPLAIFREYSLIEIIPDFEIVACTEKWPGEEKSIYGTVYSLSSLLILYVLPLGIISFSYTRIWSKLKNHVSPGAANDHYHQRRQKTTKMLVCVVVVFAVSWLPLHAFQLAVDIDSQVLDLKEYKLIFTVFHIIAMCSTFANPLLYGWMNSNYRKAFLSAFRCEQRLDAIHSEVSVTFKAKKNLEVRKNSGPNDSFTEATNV
NPY-Y2 antag: NPY-Y2 receptor antagonists, primary screen, cell-based; Neuropeptide Y receptor type 2 (Homo sapiens), P49146; NPY-Y2 expressing cells, antagonist mode; AID 793, 2007; 140,000 compounds, 0.99% hits; inhibition, % at 2.7 µM;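 also: 0% = vehicle with agonist challenge and 100% = reference antagonist with challenge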
NPY-Y1 antag: NPY-Y1 receptor antagonists, primary screen, cell-based | Neuropeptide Y receptor type 1 (Homo sapiens), P25929 | HEK293-CNG Y1 cells, membrane potential fluorescence; NPY at EC95, then isoproterenol | inhibition, % at 3.6 µM | 200,000 compounds, 1% hits | AID 1040, 2008;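 active = inhibition above the campaign mean inhibition of all tested compounds plus 3 SD, cut at about 20% in these data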;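 also: 0% = DMSO wells given NPY plus isoproterenol and 100% = isoproterenol alone without NPY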
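System: HEK293 cells with Y1 receptor plus CNG channel / Probe or stimulus: NPY 25 nM then isoproterenol 1 µM plus Ro 20-1724 25 µM / Compound: one concentration, 3.6 µM, in 0.4% DMSO / Schedule: compound incubation 1 h at room temperature, readout 45 min post-stimulation / Measured by: membrane potential fluorescence / Read-out: % inhibition of NPY effect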
NPY1 pot ag: NPY-Y1 receptor potentiators or agonists, primary screen, cell-based; AID 1304, 2008; NPY-Y1 expressing cells, potentiator/agonist activation; activation, % at 3.6 µM; 220,000 compounds, 0.37% hits; in the data active = activation above about 33%, passing the limit was not always enough;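 also: cells stimulated with NPY at EC10 then isoproterenol at EC100; 0% = low agonist plus stimulus and 100% = saturating agonist plus stimulus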
NPY-Y1 ant conf: NPY-Y1 receptor antagonists, retest of hits, confirmation, HEK293-CNG cells, membrane potential fluorescence, triplicate | shares compounds with NPY-Y1 antag | cAMP; NPY challenge against isoproterenol-raised cAMP | inhibition, % at 3.6 µM | 1,200 compounds, 21% hits | AID 1254, 2008; in the data active = inhibition above about 20%;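 also: 0% = vehicle with agonist plus stimulus and 100% = stimulus alone without agonist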
NPY2 antag ctr: NPY-Y2 receptor antagonists, selectivity check, confirmation, counter-screen for NPY-Y1 antagonist project, HEK293-CNG cells, membrane potential fluorescence, triplicate; shares compounds with NPY-Y1 antag; antagonism; cells given NPY, then isoproterenol; inhibition, % at 3.6 µM; 1,200 compounds, 28% hits;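 also: 0% = DMSO with agonist challenge and 100% = reference antagonist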
* marks the source's active call; other numbers are inactive results. Rule as the data show it, unless noted: active = inhibition above about 17%; inactive = the rest.

What do the screens show for `CN(c1ccccc1C(=O)NC1CC2CCC1C2)S(=O)(=O)c1ccccc1` (stereo unspecified)?
NPY2 pot ag: -0.7; NPY-Y2 antag: 2.4; NPY-Y1 antag: 5.8; NPY1 pot ag: -21.5

How did CC(C)Oc1ccc(C(=O)NC(Cc2c[nH]c3ccccc23)C(=O)NN)cc1 (stereo unspecified) do in these assays?
NPY2 pot ag: -8.1; NPY1 pot ag: 11.3

How did CC(C)(C)c1ccc(CN2N=C(/C=C/c3ccccc3)CCC2=O)cc1 do in these assays?
NPY2 pot ag: -21.4; NPY-Y1 antag: 25.3*; NPY1 pot ag: -22.8; NPY-Y1 ant conf: 19.3; NPY2 antag ctr: 17.1

Results for Cc1nn(-c2ccccc2)c(C)c1/C=N/NC(=O)CSc1nnc(SCc2ccc(Cl)cc2)s1 ?
NPY2 pot ag: 2.1; NPY-Y2 antag: 5.6; NPY-Y1 antag: -0.7; NPY1 pot ag: 17.4

What do the screens show for `O=C(NCCc1ccccc1)C(=O)Nc1ccc([N+](=O)[O-])cc1`?
NPY2 pot ag: -4.1; NPY-Y1 antag: -3.5; NPY1 pot ag: 7.3

How did CCc1n[nH]c(=S)n1/N=C/c1ccc(N(C)c2ccccc2)cc1 do in these assays?
NPY2 pot ag: -31.8; NPY-Y1 antag: 35.2*; NPY1 pot ag: -15.7; NPY-Y1 ant conf: 18.0; NPY2 antag ctr: 10.7

How did CC(NC(=O)Cn1c(NCCO)nc2ccccc21)C1CC2CCC1C2 (stereo unspecified) do in these assays?
NPY2 pot ag: -11.7; NPY-Y1 antag: 40.1*; NPY1 pot ag: -39.2; NPY-Y1 ant conf: 25.1*; NPY2 antag ctr: 12.1

Results for C=CCn1c(C(C)NC(=O)c2cccs2)n[nH]c1=S (stereo unspecified) ?
NPY2 pot ag: -2.8; NPY-Y2 antag: 10.4; NPY-Y1 antag: 1.9; NPY1 pot ag: 14.1

How did Cc1ccc(S(=O)(=O)N(C)c2ccc3sc(C)nc3c2)cc1 do in these assays?
NPY2 pot ag: 6.2; NPY-Y1 antag: 7.3; NPY1 pot ag: 3.5

How did COc1ccc(C2CC(c3ccc4ccccc4c3)=NN2C(=O)CNC2CCCCC2)cc1 (stereo unspecified) do in these assays?
NPY2 pot ag: 15.2; NPY-Y1 antag: 30.1*; NPY1 pot ag: 4.8; NPY-Y1 ant conf: 36.7*; NPY2 antag ctr: 33.5*

What do the screens show for `CCOC(=O)c1c(NC(C)=O)sc2c(OCCN(CC)CC)c(Br)ccc12`?
NPY2 pot ag: -38.4; NPY-Y1 antag: 9.6; NPY1 pot ag: -75.1

Results for COc1ccc(CCNC(=O)C2CCN(Cc3nc(-c4ccccc4F)oc3C)CC2)cc1OC ?
NPY2 pot ag: -12.6; NPY-Y2 antag: 4.2; NPY-Y1 antag: -1.1; NPY1 pot ag: -10.3

What do the screens show for `CN(C)c1ccc(C2CC(=O)C=C(Nc3ccccc3N)C2)cc1` (stereo unspecified)?
NPY2 pot ag: 7.3; NPY1 pot ag: 0.2

How did O=C(NC(=O)c1ccc(F)cc1F)Nc1ccc(Cl)cc1 do in these assays?
NPY2 pot ag: 4.5; NPY1 pot ag: 15.6

How did COc1ccc2c(c1)C(C)=CC(C)(C)N2S(=O)(=O)c1ccc(C)cc1 do in these assays?
NPY2 pot ag: 7.3; NPY-Y1 antag: 36.0*; NPY1 pot ag: -1.2; NPY-Y1 ant conf: 18.1; NPY2 antag ctr: 15.3

What do the screens show for `Cc1nn(-c2ccccc2)c(C)c1/C=N/n1cnnc1`?
NPY2 pot ag: 1.1; NPY-Y1 antag: -0.1; NPY1 pot ag: 11.8

Results for Cc1ccc(-c2nnc(N3CCC(C)CC3)c3ccccc23)cc1C ?
NPY2 pot ag: -10.3; NPY-Y1 antag: 26.3*; NPY1 pot ag: -24.9; NPY-Y1 ant conf: 9.1; NPY2 antag ctr: 14.4

Results for CNCc1cc(Cl)cc(OC)c1OC(C)C ?
NPY2 pot ag: -8.2; NPY-Y1 antag: 24.3*; NPY1 pot ag: -5.4; NPY-Y1 ant conf: 24.1*; NPY2 antag ctr: 9.8

How did OC12CCCCC1C(c1ccc3c(c1)OCO3)N(Cc1ccc(F)cc1)CC2 (stereo unspecified) do in these assays?
NPY2 pot ag: 7.7; NPY-Y2 antag: 10.2; NPY-Y1 antag: 15.2; NPY1 pot ag: 2.1

What do the screens show for `Fc1ccccc1C1c2[nH]c3ccccc3c2CCN1Cc1cccn1-c1ncccn1` (stereo unspecified)?
NPY2 pot ag: -48.8; NPY-Y1 antag: 29.2*; NPY1 pot ag: -20.6; NPY-Y1 ant conf: 8.3; NPY2 antag ctr: 14.1

How did CCCc1[nH]nc2c1C(c1ccsc1)C(C#N)=C(N)O2 (stereo unspecified) do in these assays?
NPY2 pot ag: -2.4; NPY-Y1 antag: 40.0*; NPY1 pot ag: 14.8; NPY-Y1 ant conf: 37.5*; NPY2 antag ctr: 22.3*

How did CCCCC(O)(CCCC)C(=O)NN(C(=O)OCC)c1ccccc1 do in these assays?
NPY2 pot ag: -11.0; NPY-Y2 antag: 16.2; NPY-Y1 antag: 33.7*; NPY1 pot ag: -24.1; NPY-Y1 ant conf: 9.8; NPY2 antag ctr: 8.6

Results for O=C(NC1=NCCS1)c1ccccc1OCc1ccccc1Cl ?
NPY2 pot ag: 6.3; NPY-Y1 antag: 7.5; NPY1 pot ag: -1.8

How did CCN(CC)C(=O)CSc1nc2c(sc(=S)n2Cc2ccco2)c(=O)n1-c1ccccc1 do in these assays?
NPY2 pot ag: -52.8; NPY-Y2 antag: 9.4; NPY-Y1 antag: 26.7*; NPY1 pot ag: 1.6; NPY-Y1 ant conf: 3.0; NPY2 antag ctr: 4.7

How did O=C(c1cccs1)N1CCN(c2ncc(Br)cn2)CC1 do in these assays?
NPY2 pot ag: -7.3; NPY1 pot ag: 11.8

Results for O=C(CN1CCN(c2ncc(C(F)(F)F)cc2Cl)CC1)N1CCN(c2ncc(C(F)(F)F)cc2Cl)CC1 ?
NPY2 pot ag: 3.7; NPY-Y2 antag: 3.0; NPY-Y1 antag: 7.2; NPY1 pot ag: -19.2

Results for O=C(CC1(c2ccc(Cl)cc2)C2CC3CC(C2)CC1C3)NCCO (stereo unspecified) ?
NPY2 pot ag: -3.0; NPY-Y1 antag: 1.4; NPY1 pot ag: 1.4

Results for CC1(C)Cc2cccc(C(=O)NC3CCN(Cc4ccccc4)CC3)c2O1 ?
NPY2 pot ag: -17.3; NPY1 pot ag: -1.4

How did Cc1onc(-c2ccccc2)c1NC(=O)Nc1c(-c2ccccc2)noc1C do in these assays?
NPY2 pot ag: 5.5; NPY-Y1 antag: 30.5*; NPY1 pot ag: 12.6; NPY-Y1 ant conf: 6.6; NPY2 antag ctr: 1.8

Compound activity deposited in PubChem BioAssay by The Scripps Research Institute Molecular Screening Center.
